PKD1 kinase inh = PKD1 (human) kinase inhibition; AID 797; 0.056% of 200,000 active; inhibition, % (no concentration beside the values); Q15139; PKD1 kinase fluorescence polarization assay
eIF4E 4G PPI = eIF4E/eIF4G interaction inhibition in translation initiation | 0.37% of 220,000 active | TR-FRET eIF4E-eIF4GI(517-606) binding, 2 h | AID 782 | inhibition, % at 21.7 µM | P63073+Q04637;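 active means inhibition above about 30%, limit read from the data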;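 further: 0% = full FRET control wells and 100% = background wells lacking eIF4GI fragment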
RBBP9 inhibitor = blocks human serine hydrolase RBBP9. O75884. recombinant RBBP9, FP-Rh probe fluorescence polarization. inhibition, % at 7.94 µM. 0.2% of 220,000 active. AID 1515;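 active means inhibition above the campaign mean of all tested compounds plus 3 SD, cut at about 14% in these data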;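 further: plate controls were DMSO wells with RBBP9 for no effect and wells lacking RBBP9 protein for full effect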
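Test system – recombinant human RBBP9 · Input – RBBP9 2.5 µM in dispensing solution, pre-mixing · Medium – Tris buffer pH 8.0, NaCl, Pluronic · Schedule – preincubation 30 min plus labeling 45 min at 25 °C · Measured by – fluorescence polarization · Measure – % inhibition · Controls – DMSO and no-protein wells · Replicates – one well per compound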
EBV gp42 block = EBV gp42 inhibition | Q1HVG2 | Fluorescence polarization binding assay, mP read-out | inhibition, % (tested at 21.74 µM) | 0.42% of 220,000 active
Target sequence (Q1HVG2 whole entry, looked up): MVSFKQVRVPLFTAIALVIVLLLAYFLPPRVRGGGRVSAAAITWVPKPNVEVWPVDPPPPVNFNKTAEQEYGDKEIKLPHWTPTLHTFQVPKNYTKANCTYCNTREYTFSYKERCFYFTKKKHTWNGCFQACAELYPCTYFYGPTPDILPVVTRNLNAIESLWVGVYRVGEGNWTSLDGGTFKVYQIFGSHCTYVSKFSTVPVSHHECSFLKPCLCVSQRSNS
14-3-3 Bad inh = disrupts binding of bovine 14-3-3 zeta to phospho-Bad peptide. P63103. TR-FRET 14-3-3zeta/Dy647-pBad peptide displacement, 1 h. inhibition, % at 21.7 µM. 0.71% of 220,000 active. AID 781;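 active means inhibition above about 70%, limit read from the data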;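 further: 0% = full 14-3-3 plus peptide FRET controls and 100% = background without 14-3-3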
Target sequence (P63103 whole entry, looked up): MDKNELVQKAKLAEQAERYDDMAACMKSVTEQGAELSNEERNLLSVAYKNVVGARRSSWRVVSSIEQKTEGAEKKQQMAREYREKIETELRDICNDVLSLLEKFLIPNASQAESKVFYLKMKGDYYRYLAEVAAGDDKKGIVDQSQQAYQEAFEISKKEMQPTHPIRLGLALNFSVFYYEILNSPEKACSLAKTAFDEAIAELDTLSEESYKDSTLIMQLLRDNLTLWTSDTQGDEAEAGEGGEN
* hit, by the source's call; i = inactive; . = no result given; [ ] = another dose, or the depositor's remark. In the library only some 1.6% were active in any assay of this set; here they are far more common. Unless noted, no stated cut-off is given here; in the data, active means inhibition above about 50%; inactive means the rest.

SMILES	PKD1 kinase inh	eIF4E 4G PPI	RBBP9 inhibitor	EBV gp42 block	14-3-3 Bad inh
Cc1nn(C)c(C)c1Nc1ccc(N2C(=O)C3CC=CCC3C2=O)cc1[N+](=O)[O-] (stereo unspecified)	3.1	8.2	-4.8	-7.5	0.6
CC1=C/C(=C\c2ccc(Br)o2)C(=O)O1	13.0	17.3	-6.4	51.0*	7.5
C=CCn1c(-c2cc(OC)c(OC)c(OC)c2)n[nH]c1=S	-2.1	43.9*	0.5	-15.5	-8.5
CC(=O)c1c(C)nc(-c2ccc(Cl)cc2)nc1N=CN(C)C	-6.6	59.7*	-2.2	-15.3	84.3*
Cc1cc(S(=O)(=O)n2cnc3cc([N+](=O)[O-])ccc32)ccc1Cl	5.1	10.5	-5.3	-13.3	2.1
COc1ccc(Cn2c(=O)[nH]c3cc(C(=O)NC4CCCC4)ccc3c2=O)cc1	55.9*	3.5	-6.9	-3.9	6.1
COCCCN(C(=S)Nc1c(C)cc(C)cc1C)C(C)c1ccccn1 (stereo unspecified)	-1.7	0.3	-1.9	-3.7	-5.0
N#Cc1c(Cl)c(Cl)c2nnc(-c3ccc(Br)cc3)n2c1Cl	0.5	36.1*[fluorescence artefact?]	-3.6	44.0	95.0*[fluorescence artefact?]
COc1ccc(C2=CC(c3ccco3)n3ncnc3N2)cc1 (stereo unspecified)	-4.4	0.4	-1.9	87.8*	-5.5
Cc1ccc(S(=O)(=O)N2CCN(Cc3ccccc3C(F)(F)F)CC2)cc1	-2.8	10.4	-0.3	6.4	82.5*
CC(=O)NC(Cc1ccccc1C)C(=O)NC1CCN(c2ncccc2[N+](=O)[O-])CC1 (stereo unspecified)	-3.8	9.1	-5.4	24.9	-3.5
O=C(NCc1ccc2c(c1)OCO2)c1ccc2c(c1)OCCO2	-2.5	68.7*	1.6	-20.5	2.8
CC(=O)CC(=O)Nc1ccc2ccccc2c1	.	-4.7	-6.0	-3.3	-1.2
Oc1ccc(-c2[nH]ncc2-c2cccc3cccnc23)c(O)c1	-6.2	92.2*	2.0	-9.4	-2.8
COc1ccc(NC(=O)CN2CCOCC2)cc1	0.1	-2.1	1.7	-2.1	73.0*
CCCS(=O)(=O)N1CCCC(C(=O)NC2CCCCC2)C1 (stereo unspecified)	-2.9	-7.1	2.6	-5.9	-13.1
Cc1cc(-c2csc(NCc3ccccc3)n2)c(C)n1C	-10.9	12.0	2.5	18.8	97.9*
O=C(CSc1ccccn1)Nc1ccc2c(c1)C(=O)c1ccccc1C2=O	1.9	14.6	5.8	52.1*	45.4
CC1(c2ccc3noc(-c4ccc(F)cc4)c3c2)OCCO1	8.1	-1.8	-0.2	86.2*	8.1
O=C(O)C1CSC(c2ccccc2Cl)N1C(=O)c1ccc(Cl)cc1 (stereo unspecified)	-15.1	7.5	-5.5	-13.4	-3.1
CC(C)c1ccc(/C=N/NC(=O)c2ccccn2)cc1	.	55.1*	-2.7	-23.6	1.2
NC(=NC(=O)c1ccccc1)N1CCN(C(c2ccccc2)c2ccccc2)CC1	.	-5.0	-4.8	-1.3	2.3
Cc1ccc(C(=O)CSc2ncnc3sc4c(c23)CCCC4)cc1	-0.3	32.7*	-7.2	-12.1	-5.8
Cc1ccc(NC(=O)CSc2nnc(-c3cccs3)o2)cc1S(=O)(=O)N1CCCCC1	1.4	5.5	-5.6	-13.2	-9.3
Cc1ccnn1Cc1cc(C(=O)O)c2ccccc2n1	-4.3	1.6	-2.6	-5.3	-10.1
SMILES	PKD1 kinase inh	eIF4E 4G PPI	RBBP9 inhibitor	EBV gp42 block	14-3-3 Bad inh
CCC(=O)c1cc(F)c(N2CCN(S(=O)(=O)c3ccc(C)cc3)CC2)cc1C	3.8	-2.9	-11.6	0.3	6.5
CN(C)C(=O)C1CCC(=O)N1Cc1cccs1 (stereo unspecified)	-4.2	3.3	7.4	-4.5	88.2*
Cc1cc(/C=C2\NC(=O)N(Cc3ccc(Cl)cc3)C2=O)c(C)n1C	2.7	-9.8	-2.6	-28.8	-17.5
CS(=O)(=O)c1nc2ccccc2n1Cc1ccccc1	9.6	0.1	-4.5	11.3	19.7
c1ccc2nc(-c3ccc(N4CCOCC4)cc3)ccc2c1	-9.1	-33.9	-0.7	-37.0	-10.0
O=C(O)CSc1nc2ccccc2n1C1CCCCC1	-6.8	0.5	-0.8	11.1	84.5*
CCOC(=O)c1c(-c2cccc([N+](=O)[O-])c2)csc1NC(=O)CCCOc1ccccc1	-6.3	75.5*	-0.9	-2.2	5.3
